# Measurements taken from ChEMBL document CHEMBL4152246, “Natural oxyprenylated coumarins are modulators of melanogenesis” (Eur J Med Chem, 2018).
# Calls of active or inactive are those of the source. The rule behind the calls is not given here.
# What was measured:
# Melan-a [1] = assay: Inhibition of melanogenesis in mouse Melan-a cells assessed as effect on whitening property at 40 uM after 48 hrs; assay type: functional, cell-based
# Procedure, shortened: (§1)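 Melan-a murine melanocytes in RPMI 1640 with 10% FBS, penicillin/streptomycin and 200 nM PMA at 37 °C and 5% CO2. Seeded at 60,000 cells/well in 6-well plates and treated 48 h with 1–40 µM from 1000X DMSO stock (final 0.1% DMSO) or DMSO alone. For line 1, cells were pretreated 1 h with 1 µM ICI 182780. Melanin is read as A405, % of control.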
# Melan-a [2] = assay: Induction of melanogenesis in mouse Melan-a cells assessed as effect on tanning property at 40 uM after 48 hrs; assay type: functional, cell-based
# Melan-a [3] = assay: Cytotoxicity against mouse Melan-a cells assessed as effect on cell viability at <2 uM after 24 to 72 hrs by trypan blue exclusion assay; assay type: cell-based
# Melan-a [4] = assay: Cytotoxicity against mouse Melan-a cells assessed as effect on cell viability at 40 uM after 24 to 72 hrs by trypan blue exclusion assay; assay type: cell-based
# Procedure, shortened: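 Melan-a cells seeded at 60,000/well in 6-well plates and treated at 40 µM (0.1% DMSO) for the indicated times. Cells were trypsinized, pelleted at 4 °C, stained with 0.25% trypan blue in PBS and counted in a Malassez chamber. Viability % = [1 − (blue/total cells)] × 100. Mean ± SEM of three independent experiments in duplicate.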
# Melan-a [5] = assay: Decrease in tyrosinase mRNA expression in mouse Melan-a cells at 40 uM after 24 hrs by SYBR green dye based qRT-PCR analysis relative to control; assay type: functional
# Procedure, shortened: (§2)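 Real-time PCR on Melan-a cells given 40 µM for 24 h. Total RNA was isolated with TRIzol, and Ct values of tyrosinase, TRP-1, TRP-2 and MITF were normalized to cyclophilin A1. Mean of three independent experiments in duplicate.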
# Melan-a [6] = assay: Effect on Rab27a expression in mouse Melan-a cells at 40 uM after 48 hrs by western blot analysis (reference value: 1)
# [7] = molecular target: Estrogen receptor beta (Mus musculus) (UniProt O08537); assay: Binding affinity to ERbeta in mouse Melan-a cells; assay type: cell-based
# Chain of Estrogen receptor beta (Mus musculus) (O08537 whole entry): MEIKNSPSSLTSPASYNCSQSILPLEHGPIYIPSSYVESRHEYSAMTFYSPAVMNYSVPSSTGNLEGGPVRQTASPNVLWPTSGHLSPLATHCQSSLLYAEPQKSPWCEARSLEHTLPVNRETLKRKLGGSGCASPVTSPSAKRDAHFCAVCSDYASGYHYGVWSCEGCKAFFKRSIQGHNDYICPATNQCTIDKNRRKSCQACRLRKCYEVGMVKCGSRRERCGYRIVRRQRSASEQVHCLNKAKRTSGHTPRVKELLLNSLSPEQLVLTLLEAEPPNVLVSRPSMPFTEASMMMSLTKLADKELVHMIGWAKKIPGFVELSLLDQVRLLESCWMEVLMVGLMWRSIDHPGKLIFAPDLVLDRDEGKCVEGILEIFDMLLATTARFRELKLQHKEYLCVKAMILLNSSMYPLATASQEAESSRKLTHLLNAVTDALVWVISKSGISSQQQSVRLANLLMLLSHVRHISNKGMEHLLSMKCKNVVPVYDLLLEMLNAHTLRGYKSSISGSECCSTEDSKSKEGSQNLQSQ
# Melan-a [8] = assay: Decrease in MITF mRNA expression in mouse Melan-a cells at 40 uM after 24 hrs by SYBR green dye based qRT-PCR analysis relative to control; assay type: functional; procedure, shortened: as §2
# Melan-a [9] = assay: Antimelanogenic activity in mouse Melan-a cells assessed as inhibition of UV irradiation-stimulated melanin synthesis at 40 uM measured after 48 hrs
# Melan-a [10] = assay: Inhibition of melanogenesis in mouse Melan-a cells assessed as reduction in melanin content at 40 uM; assay type: functional, cell-based
# Melan-a [11] = assay: Effect on TRP2 expression in mouse Melan-a cells at 40 uM after 48 hrs by western blot analysis (reference value: 1)
# Melan-a [12] = assay: Decrease in TRP2 mRNA expression in mouse Melan-a cells at 40 uM after 24 hrs by SYBR green dye based qRT-PCR analysis relative to control; assay type: functional; procedure, shortened: as §2
# Melan-a [13] = assay: Inhibition of melanogenesis in mouse Melan-a cells assessed as reduction in melanin content at 40 uM after 72 hrs relative to control; assay type: functional
# Procedure, shortened: (§3)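 Melan-a cells in PMA-containing RPMI/10% FBS, treated 3 days at 40 µM (0.1% DMSO final) against DMSO-treated controls. Pellets were washed in PBS and extracted with water/EtOH–ether (1/1). Melanin was solubilized in 1 M NaOH/DMSO 90/10 at 80 °C for 1 h, read as A405 and expressed as % of control. Mean ± SEM, t test.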
# Melan-a [14] = assay: Effect on MITF expression in mouse Melan-a cells at 40 uM after 48 hrs by western blot analysis (reference value: 1)
# Melan-a [15] = assay: Effect on tyrosinase expression in mouse Melan-a cells at 40 uM after 48 hrs by western blot analysis (reference value: 1)
# Melan-a [16] = assay: Antimelanogenic activity in mouse Melan-a cells assessed as inhibition of alpha-MSH-stimulated melanin synthesis at 40 uM measured after 48 hrs
# Melan-a [17] = assay: Effect on TRP1 expression in mouse Melan-a cells at 40 uM after 48 hrs by western blot analysis (reference value: 1)
# Melan-a [18] = assay: Inhibition of melanogenesis in mouse Melan-a cells assessed as effect on pigmentation at 40 uM after 72 hrs by photography; assay type: functional, cell-based
# Procedure, shortened: (§4)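 Melan-a cells treated with 40 µM or solvent vehicle for 3 days, then photographed to record pigmentation.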
# Melan-a [19] = assay: Decrease in TRP1 mRNA expression in mouse Melan-a cells at 40 uM after 24 hrs by SYBR green dye based qRT-PCR analysis relative to control; assay type: functional; procedure, shortened: as §2
# Melan-a [20] = assay: Inhibition of melanogenesis in mouse Melan-a cells assessed as effect on whitening property measured after 48 hrs; assay type: functional, cell-based; procedure, shortened: as §1
# [21] = Photostability of the compound assessed as compound degradation under sunlight exposed for 6 days in EtOH solution measured in presence of UV-A filter Uvinul A by TLC method; assay type: physicochemical; settings: 144 h
# Melan-a [22] = assay: Induction of melanogenesis in mouse Melan-a cells assessed as increase in melanin content at 40 uM; assay type: functional, cell-based
# Melan-a [23] = assay: Induction of melanogenesis in mouse Melan-a cells assessed as increase in melanin content at 10 to 40 uM after 48 hrs; assay type: functional, cell-based; procedure, shortened: as §1
# Melan-a [24] = assay: Increase in TRP2 mRNA expression in mouse Melan-a cells at 40 uM after 24 hrs by SYBR green dye based qRT-PCR analysis; assay type: functional, cell-based; procedure, shortened: as §2
# Melan-a [25] = assay: Increase in TRP1 mRNA expression in mouse Melan-a cells at 40 uM after 24 hrs by SYBR green dye based qRT-PCR analysis; assay type: functional, cell-based; procedure, shortened: as §2
# Melan-a [26] = assay: Increase in MITF mRNA expression in mouse Melan-a cells at 40 uM after 24 hrs by SYBR green dye based qRT-PCR analysis; assay type: functional, cell-based; procedure, shortened: as §2
# Melan-a [27] = assay: Increase in TRP2 expression in mouse Melan-a cells at 40 uM after 48 hrs by Western blot analysis
# Melan-a [28] = assay: Increase in MITF expression in mouse Melan-a cells at 40 uM after 48 hrs by Western blot analysis
# Melan-a [29] = assay: Induction of melanogenesis in mouse Melan-a cells assessed as increase in melanin content at 40 uM after 72 hrs relative to control; assay type: functional; procedure, shortened: as §3
# Melan-a [30] = assay: Induction of melanogenesis in mouse Melan-a cells assessed as effect on pigmentation at 40 uM after 72 hrs by photography; assay type: functional, cell-based; procedure, shortened: as §4
# Melan-a [31] = assay: Increase in Rab27a expression in mouse Melan-a cells at 40 uM after 48 hrs by Western blot analysis
# Melan-a [32] = assay: Increase in tyrosinase mRNA expression in mouse Melan-a cells at 40 uM after 24 hrs by SYBR green dye based qRT-PCR analysis; assay type: functional, cell-based; procedure, shortened: as §2
# [33] = Photostability of the compound assessed as compound degradation under sunlight exposed for 6 days in EtOH solution measured by TLC method; assay type: physicochemical; settings: 144 h
# [34] = molecular target: Estrogen receptor beta (Mus musculus) (UniProt O08537); assay: Agonist activity at ERbeta in mouse Melan-a cells assessed as increase in melanin content at 40 uM measured after 48 hrs in presence of ER antagonist ICI 182780; assay type: cell-based; procedure, shortened: as §1
# Melan-a [35] = assay: Increase in tyrosinase expression in mouse Melan-a cells at 40 uM after 48 hrs by Western blot analysis
# Melan-a [36] = assay: Increase in TRP1 expression in mouse Melan-a cells at 40 uM after 48 hrs by Western blot analysis
# Melan-a [37] = assay: Induction of melanogenesis in mouse Melan-a cells assessed as pro-pigmentation at 40 uM after 48 hrs relative to control; assay type: functional; procedure, shortened: as §1
smiles,measurement,setting,value
CC(C)=CCOc1c2occc2cc2ccc(=O)oc12 [PENTOSALEN],inhibition,Melan-a [1],inactive
same,Activity,Melan-a [2],inactive
same,Activity,Melan-a [3],Toxic
CC(C)=CCC/C(C)=C/COc1c2ccoc2cc2oc(=O)ccc12 [BERGAMOTTIN],Activity,Melan-a [3],Toxic
COc1cc2ccc(=O)oc2cc1OC/C=C(\C)CCC=C(C)C,inhibition,Melan-a [1],inactive
same,Activity,Melan-a [2],inactive
O=c1ccc2ccc(O)cc2o1 [UMBELLIFERONE],inhibition,Melan-a [1],inactive
same,Activity,Melan-a [2],inactive
same,Activity,Melan-a [4],Non-Toxic
CC(C)=CCC/C(C)=C/CC/C(C)=C/COc1ccc2ccc(=O)oc2c1 [UMBELLIPRENIN],fold change (FC),Melan-a [5],>2
same,fold change (FC),Melan-a [6],0.3
same,Activity,[7],Active
same,fold change (FC),Melan-a [8],>2
same,inhibition,Melan-a [9],Active
same,inhibition,Melan-a [10],Dose-dependent effect
same,fold change (FC),Melan-a [11],0.3
same,fold change (FC),Melan-a [12],>2
same,inhibition at 40 µM,Melan-a [13],> 70%
same,Activity,Melan-a [4],Non-Toxic
same,fold change (FC),Melan-a [14],0.5
same,fold change (FC),Melan-a [15],1.6
same,inhibition,Melan-a [16],Active
same,fold change (FC),Melan-a [17],0.1
same,inhibition,Melan-a [18],Active
same,fold change (FC),Melan-a [19],>2
same,inhibition,Melan-a [20],Dose-dependent effect
CC(C)=CCOc1ccc2ccc(=O)oc2c1 [7-PRENYLOXYCOUMARIN],Stability,[21],Stable
same,Activity,[7],Active
same,Activity,Melan-a [22],Dose-dependent effect
same,Activity,Melan-a [23],Active
same,Activity,Melan-a [24],Active
same,Activity,Melan-a [25],Active
same,Activity,Melan-a [26],Active
same,Activity,Melan-a [27],Active
same,Activity,Melan-a [28],Active
same,fold change (FC),Melan-a [29],6
same,Activity,Melan-a [30],Active
same,Activity,Melan-a [31],Active
same,Activity,Melan-a [32],Active
same,Activity,Melan-a [4],Non-Toxic
same,Stability,[33],Unstable
same,Activity,[34],Active
same,Activity,Melan-a [35],Active
same,Activity,Melan-a [36],Active
CC(C)=CCOc1c2ccoc2cc2oc(=O)ccc12 [ISOIMPERATORIN],Activity,Melan-a [3],Toxic
CC(C)=CCC/C(C)=C/COc1ccc2ccc(=O)oc2c1 [AURAPTENE],Stability,[21],Stable
same,Activity,[7],Active
same,Activity,Melan-a [22],Dose-dependent effect
same,fold change (FC),Melan-a [29],2
same,Activity,Melan-a [30],Active
same,fold change (FC),Melan-a [37],1.3
same,Activity,Melan-a [4],Non-Toxic
same,Stability,[33],Unstable
CC(C)=CCC/C(C)=C/COc1c2occc2cc2ccc(=O)oc12,Activity,Melan-a [3],Toxic
COc1cc(OC/C=C(\C)CCC=C(C)C)c2ccc(=O)oc2c1,inhibition,Melan-a [1],inactive
same,Activity,Melan-a [2],inactive
COc1c(OC/C=C(\C)CCC=C(C)C)ccc2ccc(=O)oc12,inhibition,Melan-a [1],inactive
same,Activity,Melan-a [2],inactive
COc1c(OCC=C(C)C)ccc2ccc(=O)oc12,inhibition,Melan-a [1],inactive
same,Activity,Melan-a [2],inactive
